Source: ChEMBL document CHEMBL4368875, “Towards identifying potent new hits for glioblastoma” (Medchemcomm, 2018)

What was measured:
U-251 = assay: Antiproliferative activity against human U251MG cells after 72 hrs by sulforhodamine B assay; assay type: functional, cell-based; conditions: U-251, 72 h
Summary of the method: (§1)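 Established GBM lines grown under conditions similar to the short-term cultures (Hams F10, 10% foetal calf serum, 37 °C, no CO₂). Seeded at 3000 cells per well and grown 48 h to exponential phase. Exposed 72 h to serial dilutions from DMSO stocks. Fixed in 10% TCA, stained with 0.4% SRB in 1% acetic acid, dye dissolved in 10mM Tris, absorbance 560nm. EC50 by non-linear variable-slope fit.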

[1] = Antiproliferative activity against human IN1528 cells after 72 hrs by sulforhodamine B assay; assay type: functional, cell-based; conditions: IN1528, 72 h
Summary of the method: (§2)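 Short-term cultures derived from about 10mg of adult GBM biopsy tissue, used at passages 10 to 14. Grown in Hams F10 with 10% foetal calf serum at 37 °C without CO₂. Seeded at 3000 cells per well, then grown 48 h to exponential phase. Treated 72 h with serial dilutions from DMSO stocks. SRB read-out at 560nm. EC50 from a variable-slope sigmoidal dose-response fit.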

[2] = Antiproliferative activity against human IN1760 cells after 72 hrs by sulforhodamine B assay; assay type: functional, cell-based; conditions: IN1760, 72 h; summary of the method: as §2
U-87 MG = assay: Antiproliferative activity against human U87MG cells after 72 hrs by sulforhodamine B assay; assay type: functional, cell-based, U-87MG ATCC; summary of the method: as §1
[3] = Antiproliferative activity against human IN1472 cells after 72 hrs by sulforhodamine B assay; assay type: functional, cell-based; conditions: IN1472, 72 h; summary of the method: as §2
[4] = Solubility of the compound in DMSO at >1250 uM; assay type: physicochemical

EC50 (U-251) [µM]	EC50 (U-87 MG) [µM]	solubility [4]	Structure (SMILES)	EC50 [1] [µM]	EC50 [2] [µM]	EC50 [3] [µM]
916	–	–	O=C1c2ccccc2C(=O)N1c1ccccc1O	744	1080	–
21	–	–	Cc1ccc(O)c(-c2cc3ccccc3[nH]2)c1	29	32	–
> 1250	> 1250	Insoluble	Oc1ccccc1-c1nc2ccccc2s1	> 1250	> 1250	> 1250
95	–	–	Oc1ccccc1-c1c[nH]c2ccccc12	120	231	–
304	–	–	Oc1ccccc1OCc1ccccc1	193	371	–
38	–	–	CCCCCCC(=O)Oc1ccccc1-c1cc2ccccc2[nH]1	29	–	–
31	–	–	CC(=O)Oc1ccccc1-c1cc2ccccc2[nH]1	80	–	–
328	257	–	Nc1ccccc1-c1cc2ccccc2[nH]1	153	–	155
39	–	–	O=C(Oc1ccccc1-c1cc2ccccc2[nH]1)c1ccccc1	38	–	–
–	> 625	–	COc1ccccc1-c1cc2ccccc2[nH]1 [2-(2'-METHOXYPHENYL)-1H-INDOLE]	–	–	–
> 625	> 625	–	c1ccc(-c2cc3ccccc3[nH]2)cc1 [2-PHENYL-1H-INDOLE]	> 625	> 625	> 625
1340	723	–	CC(=O)Oc1ccccc1C(=O)O [ASPIRIN]	787	> 4000	1410
1140	492	–	COc1ccccc1O [GUAIACOL]	813	> 4000	2020
> 625	> 625	–	c1ccc2[nH]ccc2c1 [INDOLE]	> 625	> 625	> 625
1200	760	–	NC(=O)c1ccccc1O [SALICYLAMIDE]	793	> 4000	1390

The remaining lines, values behind:

Structure (SMILES)	EC50 (U-251) [µM]	EC50 (U-87 MG) [µM]	solubility [4]	EC50 [1] [µM]	EC50 [2] [µM]	EC50 [3] [µM]
Cc1c(O)ccc(O)c1C	17	–	–	–	–	–
Oc1ccccc1-c1nc2ccccc2o1	2260	52	–	–	> 2500	–
Oc1ccccc1-c1nc2ccccc2[nH]1	23	–	–	25	36	–
Oc1ccccc1-c1ccc2ccccc2c1	92	48	–	104	> 1000	–
Oc1ccc(-c2ccccc2)cc1	102	–	–	85	81	–
Oc1ccccc1-c1cc2ccccc2[nH]1 [2-(2'-HYDROXYPHENYL)-1H-INDOLE]	130	126	–	99	185	> 625
Oc1ccccc1-c1ccccc1 [2-PHENYLPHENOL]	372	–	–	361	236	–
Oc1ccc(O)cc1 [HYDROQUINONE]	57	–	–	–	–	–
O=[N+]([O-])c1ccccc1O [NITROPHENOLATE]	1250	888	–	890	> 4000	–
Cc1ccccc1O [ORTHOCRESOL]	1560	664	–	744	> 4000	1440
Oc1ccccc1 [PHENOL]	1230	834	–	747	> 4000	1730
